Measurements gathered from unrelated publications.
Each line is one published result; the experiments were not run side by side.
Target: Homeodomain-interacting protein kinase 3 (HIPK3, Homo sapiens, UniProt Q9H422)

| SMILES | assay | conditions | quantity | value |
| --- | --- | --- | --- | --- |
| CCN(CC)CCNC(=O)c1c(C)[nH]c(/C=C2\C(=O)Nc3ccc(F)cc32)c1C | enzyme activity, inhibitor | 0.3 µM | inhibition | 21% |
| O=C1Nc2ccc(Cl)cc2C1=Cc1cc(Cl)c(O)c(Cl)c1 | cell-free assay | 0.5 µM | remaining signal | 91.5% |
| Cc1noc([C@H]2C[C@@H](c3ccc(C(F)(F)F)cc3)CN(C(=O)N3CCS(=O)(=O)C3)C2)n1 | cell-free assay, competition with immobilised ligand | 1 µM | remaining binding | 96% |
| FC(F)(F)Oc1cccc(-c2cnc3ccc(-c4ccncc4)nn23)c1 | enzyme activity, inhibitor, radiometric | 5 µM | activity vs control | 35% |
| O=C(Nc1cnn(-c2csc(C(=O)NC3COC3)c2)c1)Nc1c(F)cccc1Cl | enzyme activity, inhibitor | 5 µM | remaining activity | 98.8% |
| COc1cc(/C=C/C(=O)CC(=O)/C=C/c2ccc(O)c(OC)c2)ccc1O | enzyme activity, inhibitor | 1 µM | activity vs control | 88% |
| COc1cccc(CCNc2nc3cc(C(=O)O)ccc3c3cncnc23)c1 | enzyme activity, inhibitor, radiometric | 1 µM | remaining activity | 27% |
| CCCS(=O)(=O)Nc1ccc(F)c(C(=O)c2c[nH]c3ncc(-c4ccc(Cl)cc4)cc23)c1F | enzyme activity, inhibitor | 1 µM | inhibition | < 10% |
| N#CCCc1ccc2c(c1)-c1[nH]c3ccc([N+](=O)[O-])cc3c1CC(=O)N2 | cell-free assay | 0.5 µM | remaining signal | 104% |
| O=C(O)c1ccc2c(c1)nc(NCCc1ccccc1)c1ncncc12 | enzyme activity, inhibitor, radiometric | 1 µM | remaining activity | 16% |
| Cc1ccc(Nc2nccc(N(C)c3ccc4c(C)n(C)nc4c3)n2)cc1S(N)(=O)=O | enzyme activity, inhibitor | 0.3 µM | inhibition | 24% |
| Cc1ccc(NC(=O)c2ccc(C)c(C(F)(F)F)c2)cc1C#Cc1nn(C2CCC(O)CC2)c2ncnc(N)c12 (stereo not drawn) | cell-free assay | 10 µM | remaining signal | 81% |
| COc1cccc(CNC(=O)c2nc3scc(COCc4ccc(C(=O)O)cc4)c3c(=O)[nH]2)c1 | cell-free assay, competition with immobilised ligand | 1 µM | remaining binding | 73.7% |
| COc1cc(Nc2cnc(C#N)c(O[C@H](C)CN(C)C)n2)ncc1-c1cnn(C)c1 | enzyme activity, inhibitor, radiometric | 10 µM | remaining activity | 111% |
| CN([C@@H]1CCc2c(CC(=O)O)c3ccccc3n2C1)S(=O)(=O)c1ccc(F)cc1 | cell-free assay, competition with immobilised ligand | 1 µM | remaining binding | 71% |
| O=C(O)c1ccc2c(c1)nc(NCCc1cccc(Cl)c1)c1ccncc12 | enzyme activity, inhibitor, radiometric | 1 µM | remaining activity | 29% |
| CCOc1cc(-c2nncn2C)ccc1Nc1ncc2cc(C)nc(NCC(C)(C)C)c2n1 | enzyme activity, inhibitor, FRET | 1 µM | inhibition | < 15% |
| O=C(O)c1ccc2c(c1)nc(NCCc1cccc(F)c1)c1ncncc12 | enzyme activity, inhibitor, radiometric | 1 µM | remaining activity | 27% |
| COc1cc(-c2cc(-c3ccc(N4CCNCC4)cc3)cnc2C)cc(OC)c1OC | enzyme activity, inhibitor | 0.1 µM | inhibition | 1% |
| O=C(O)c1ccc2c(c1)nc(Nc1ccccc1Cl)c1ncncc12 | enzyme activity, inhibitor, radiometric | 1 µM | remaining activity | 17% |
| O=C(NC[C@@H]1[C@H]2CN(C(=O)OCc3cc(C(F)(F)F)cc(C(F)(F)F)c3)C[C@@H]12)c1ccc2[nH]nnc2c1 | cell-free assay, competition with immobilised ligand | 1 µM | remaining binding | 89% |
| O=C(O)c1ccc2c(c1)nc(Nc1ccc3ccccc3c1)c1ncncc12 | enzyme activity, inhibitor, radiometric | 1 µM | remaining activity | 3% |
| Cc1nc(Cc2cccc(C(F)(F)F)c2)sc1-c1ccc(C(N)=O)nc1 | cell-free assay, competition with immobilised ligand | 1 µM | remaining binding | 100% |
| COc1cc2ncnc(Nc3ccc(Oc4ccccc4)cc3C)c2cc1OC | enzyme activity, inhibitor | 1 µM | inhibition | 3% |
| O=C(NCc1ncc(C(F)(F)F)cc1Cl)c1ccc2c(c1)C1(CCS(=O)(=O)CC1)[C@H](C1CC1)N2S(=O)(=O)c1ccc(F)cc1 | cell-free assay, competition with immobilised ligand | 1 µM | remaining binding | 82% |
| N#Cc1cccc(Nc2nc3cc(C(=O)O)ccc3c3cnccc23)c1 | enzyme activity, inhibitor, radiometric | 1 µM | remaining activity | 13% |
| CCCOc1ccc([C@H]2[C@H](C(=O)O)[C@@H](c3ccc4c(c3)OCO4)CN2CC(=O)Nc2c(CC)cccc2CC)cc1 | cell-free assay, competition with immobilised ligand | 1 µM | remaining binding | 74% |
| O=C(O)c1ccc2c(c1)nc(Nc1cccc(F)c1)c1ncncc12 | enzyme activity, inhibitor, radiometric | 1 µM | remaining activity | 5% |
| Cc1c(C(=O)O)cc(-c2ccc(C3CCNCC3)cc2)c2ccc(-c3ccc(C(F)(F)F)cc3)cc12 | binding, competition with immobilised ligand | 1 µM | remaining binding | 100% |
| O=C1NC(=O)c2cc(Nc3ccc(F)cc3)c(Nc3ccc(F)cc3)cc21 | cell-free assay | 0.5 µM | remaining signal | 95.3% |
